Test results: ChEMBL document CHEMBL4219193, “Synthesis, biological evaluation and molecular docking study of 1-amino-2-aroylnaphthalenes against prostate cancer” (Bioorg Med Chem Lett, 2018)
The source made the active and inactive calls.

Assays:
Type in all cases: cell-based
[1] = molecular target: RAC-alpha serine/threonine-protein kinase (Homo sapiens) (UniProt P31749); assay: Inhibition of AKT1 phosphorylation in human PC3 cells at 14 uM after 12 to 24 hrs by Western blot analysis
Procedure, shortened: (§1)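 Immunoblotting of PC-3 lysates for procaspase 8, procaspase 9 and phosphorylated Akt1, 2 and 3 after treatment at 14 µM, with samples collected at different time points.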

[2] = molecular target: RAC-gamma serine/threonine-protein kinase (Homo sapiens) (UniProt Q9Y243); assay: Inhibition of AKT3 phosphorylation in human PC3 cells at 14 uM after 12 to 24 hrs by Western blot analysis; procedure, shortened: as §1
[3] = molecular target: RAC-beta serine/threonine-protein kinase (Homo sapiens) (UniProt P31751); assay: Inhibition of AKT2 phosphorylation in human PC3 cells at 14 uM after 12 to 24 hrs by Western blot analysis; procedure, shortened: as §1

Measured: inhibition

Sequence of RAC-alpha serine/threonine-protein kinase (Homo sapiens) (P31749 whole entry): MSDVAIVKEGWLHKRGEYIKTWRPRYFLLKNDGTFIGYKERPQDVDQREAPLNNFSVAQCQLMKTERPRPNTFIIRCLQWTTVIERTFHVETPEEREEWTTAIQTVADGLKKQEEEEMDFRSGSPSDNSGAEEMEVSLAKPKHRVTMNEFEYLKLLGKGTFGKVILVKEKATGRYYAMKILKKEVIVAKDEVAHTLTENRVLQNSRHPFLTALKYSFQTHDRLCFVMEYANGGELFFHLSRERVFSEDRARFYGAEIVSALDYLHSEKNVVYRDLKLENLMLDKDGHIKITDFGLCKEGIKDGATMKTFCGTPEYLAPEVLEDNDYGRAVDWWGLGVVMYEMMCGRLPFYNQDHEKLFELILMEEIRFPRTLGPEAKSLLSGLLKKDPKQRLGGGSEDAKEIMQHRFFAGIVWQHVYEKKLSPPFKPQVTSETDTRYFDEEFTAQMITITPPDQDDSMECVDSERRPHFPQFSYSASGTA
Sequence of RAC-gamma serine/threonine-protein kinase (Homo sapiens) (Q9Y243 whole entry): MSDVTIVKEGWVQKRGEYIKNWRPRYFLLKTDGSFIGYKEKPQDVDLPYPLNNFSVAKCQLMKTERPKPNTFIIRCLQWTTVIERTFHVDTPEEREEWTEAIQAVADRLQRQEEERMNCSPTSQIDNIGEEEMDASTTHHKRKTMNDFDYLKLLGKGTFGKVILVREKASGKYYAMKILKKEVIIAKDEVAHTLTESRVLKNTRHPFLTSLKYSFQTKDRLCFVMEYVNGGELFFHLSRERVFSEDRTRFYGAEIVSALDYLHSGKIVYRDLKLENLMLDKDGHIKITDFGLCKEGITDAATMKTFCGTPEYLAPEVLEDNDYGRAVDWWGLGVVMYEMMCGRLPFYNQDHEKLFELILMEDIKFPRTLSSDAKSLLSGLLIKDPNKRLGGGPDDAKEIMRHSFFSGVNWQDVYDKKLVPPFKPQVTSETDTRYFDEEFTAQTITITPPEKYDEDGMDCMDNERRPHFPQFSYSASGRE
Sequence of RAC-beta serine/threonine-protein kinase (Homo sapiens) (P31751 whole entry): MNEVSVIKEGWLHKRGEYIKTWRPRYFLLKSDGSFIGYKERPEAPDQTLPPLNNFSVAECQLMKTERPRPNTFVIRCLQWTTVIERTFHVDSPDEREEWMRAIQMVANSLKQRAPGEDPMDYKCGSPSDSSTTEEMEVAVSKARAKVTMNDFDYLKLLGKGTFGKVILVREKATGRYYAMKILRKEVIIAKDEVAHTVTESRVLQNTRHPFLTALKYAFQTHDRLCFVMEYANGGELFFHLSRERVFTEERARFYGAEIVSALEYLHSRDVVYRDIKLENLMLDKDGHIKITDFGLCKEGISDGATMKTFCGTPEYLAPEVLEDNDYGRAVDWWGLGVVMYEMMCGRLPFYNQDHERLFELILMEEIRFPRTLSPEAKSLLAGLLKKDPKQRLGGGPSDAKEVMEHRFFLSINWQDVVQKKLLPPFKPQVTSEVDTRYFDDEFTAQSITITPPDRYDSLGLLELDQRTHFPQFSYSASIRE

CSc1c(C(=O)c2ccc(Br)cc2)c(N)c2ccccc2c1C#N
active: all assays above
